# Source: PubChem (Broad Institute)
# FN deposition inh: fibronectin deposition inhibition. AH1F fibroblasts, Alexa488-fibronectin deposition fluorescence, overnight. inhibition, % at 12.6 µM. 0.086% of 350,000 active. AID 743247;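 active means mean inhibition across replicates of 30% or more, regardless of how many single replicates reach that level; inconclusive means mean under 30% yet at least half of replicates reach 30%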;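 further: positive control wells lacked labelled fibronectin entirely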
#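 Schedule: 1 h cell adhesion before compound, then overnight fibronectin incubation; test system: AH1F fibroblast monolayer depositing Alexa488-labelled fibronectin into matrix; quantity: 10000 AH1F cells per well; probe or stimulus: fluorescent fibronectin at 24 nM final; signal: fluorescence, ex 485 nm, em 525 nm; evaluation: percent inhibition as loss of matrix-bound fibronectin fluorescence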
# HIV Env fusion: inhibitors of HIV Env-mediated cell fusion; HeLa-JRFL Env/CEM21 cell fusion, luciferase; inhibition, % at 12.3 µM; 1.1% of 360,000 active; AID 651610;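 active means mean replicate inhibition score of at least 50 and every replicate individually at or above 50; inconclusive means only one of the two criteria met; inactive means mean below 50 and not all replicates reaching 50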;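 further: 0% = plate neutral controls and 100% = maraviroc near 300 nM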
# CFTR F508del cor: correctors of CFTR F508del function in bronchial epithelial cells | CFBE cells, YFP halide quenching; stimulated with forskolin plus potentiator P3; % fluorescence drop versus neutral controls | activity (quench increase), % at 7.58 µM | 0.36% of 350,000 active | AID 720511;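 active means mean added fluorescence quench of at least 8% versus neutral control, with both replicates also reaching 8%; inconclusive means only one of the mean or replicate conditions met; inactive means mean below 8% and not both replicates reaching 8%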;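 further: cells transiently co-express mutant CFTR-F508del with the halide-sensitive YFP; corrector assay measuring rescue of mutant channel to the surface after 24 h compound exposure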
# EWS-Fli inh: inhibitors of EWS/Fli oncoprotein transcriptional activity; A673 NR0B1-luciferase reporter, viability-normalised; inhibition, % at 12.6 µM; 0.67% of 350,000 active; AID 651661;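 active means mean inhibition of at least 50% after viability correction, with every replicate also passing that limit; inconclusive means mean reaches 50% but only one of two replicates passes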;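 further: firefly luciferase signal divided by Alamar Blue viability fluorescence both relative to DMSO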
# PGC1a acetyl inh: modulators of PGC1a acetylation; U2OS PGC1a acetylation, AlphaScreen anti-acetyl-lysine; with virally co-expressed GCN5 acetyltransferase; inhibition, % at 15.6 µM; 0.17% of 350,000 active;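 active means every replicate shows inhibition of at least 40%; inconclusive means mean inhibition at least 40% but some replicate below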;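 further: 0% = neutral control wells and 100% = positive control wells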
# PAX8 inh HTS: lowers PAX8-driven luciferase in RMG-I cells | inhibition, % at 12.6 µM | RMG-I TPO-luciferase reporter, SteadyGlo, 24 h | 1.2% of 360,000 active;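 active means mean replicate inhibition at least 60% with every replicate also reaching 60%; inconclusive means only one of the two criteria is met; inactive means mean below 60% and not all replicates reaching 60%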;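 further: luciferase light reporting Pax8 driven TPO promoter activity; plate controls were median of neutral control wells for no effect and mitoxantrone controls for full effect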
# * hit, by the source's call; ? = inconclusive; · = no result shown; ! = a repeat was not active; [ ] = dose if it differs, or a comment. In the library only some 2.3% were active in any assay of this set; here they are far more common.
SMILES,FN deposition inh,HIV Env fusion,CFTR F508del cor,EWS-Fli inh,PGC1a acetyl inh,PAX8 inh HTS
Cc1ccc(-n2nc3ccc(NC(=O)/C=C/c4ccco4)cc3n2)cc1,-6.8,·,-3.0,-12.5,·,68.4*
Cc1ccc(S(=O)(=O)NCCCNS(=O)(=O)c2ccc(C)cc2)cc1,4.3,-2.8,20.3*,4.4,2.5,12.8
Cn1nnnc1Sc1ncnc2scc(Br)c12,0.3,-8.2,-2.6,-1.9,2.1,56.1
CC(=O)c1cccc(NC(=O)Nc2ccc(C(=O)N3CCOCC3)cc2)c1,-7.0,63.1*,·,·,14.1,·
C=C(C)CSc1cc(C)nc2c(-c3ccccc3)c(C)nn12,0.2,61.1*,-7.3,12.2,3.9,25.4
C[C@H](CO)N1C[C@H](C)[C@H](CN(C)S(=O)(=O)c2ccccc2)Oc2ccc(NC(=O)Cc3cn(C)c4ccccc34)cc2CC1=O,·,94.2*[16.7 µM],0.2,0.2,-5.9,10.1
CCOC(=O)Nc1cc2c(c(N)n1)N=C(c1ccccc1)CN2,-1.3,-8.2,12.1*,-0.5,-14.8,-15.5
COc1ccc(CN(C)C[C@@H]2Oc3ccc(NC(=O)Nc4ccc(C(F)(F)F)cc4)cc3CC(=O)N([C@@H](C)CO)C[C@@H]2C)cc1,·,3.8[16.7 µM],0.6,-14.1,5.1,-2.6
C[C@@H]1CN([C@@H](C)CO)C(=O)c2cc(-c3cccnc3)cnc2O[C@H]1CN(C)C(=O)C1CCOCC1,·,-2.8[16.7 µM],0.3,-4.5,7.0,·
CC(C)NC(=O)Nc1ccc2c(c1)C(=O)N([C@H](C)CO)C[C@@H](C)[C@@H](CN(C)Cc1ccc(C(F)(F)F)cc1)OCCCC[C@@H](C)O2,16.7,34.8[16.7 µM],2.1,-0.6,-1.7,-12.8
COc1ccc2c(C)nc(Nc3nc(C)c(C)c(=O)[nH]3)nc2c1,·,65.6*,·,·,11.4,-88.4
COCCNC(=O)C1(C)Cc2c(-c3ccc(N(C)C)cc3)ccnc2O1 (stereo unspecified),-0.7,11.5,0.9,7.9,·,29.5
COc1ccc(OC)c(-c2cc(C3CCN(c4cc(Cl)nc(N)n4)CC3)[nH]n2)c1,1.0,63.2*,·,·,10.9,·
C[C@@H]1CN([C@@H](C)CO)C(=O)Cc2cc(NC(=O)Nc3ccc(F)cc3)ccc2O[C@H]1CN(C)Cc1ccc(Cl)c(Cl)c1,2.0,27.4[16.7 µM],0.7,39.8,8.9,105.3*
O=C(N/N=C/c1c[nH]c2ccccc12)c1ccc(Br)cc1,1.5,-5.9,-0.6,-53.2,14.3,0.5
COc1cc(/C=C2\CCC(C3CCCC3)C2=O)cc(OC)c1OC (stereo unspecified),3.4,16.5,1.1,-106.3,·,-33.3
CC(C)CC#Cc1ccc([C@@H]2[C@@H](CO)N3CCCCN(C(=O)NC4CCCC4)C[C@H]23)cc1,·,·,9.8*,3.6,-15.8,-18.2
CO[C@@H]1CC[C@@H]2CCN(C)C(=O)[C@@H](C)[C@H](OC)CN(C)C(=O)c3cc(C#N)ccc3OC[C@@H]1O2,5.0,8.7[16.7 µM],1.7,-4.3,0.1,-12.3
CN(C)C(=O)[C@@H]1[C@@H](CO)[C@@H]2Cn3c(ccc(-c4ccccc4F)c3=O)[C@H]1N2C(=O)c1ccccc1,·,·,·,-3.8,·,·
Cc1ccc(-c2ccc([C@@H]3[C@H](CO)N4CCCCN(C(=O)Nc5cccc(F)c5)C[C@@H]34)cc2)cc1,·,·,2.0,32.4,-14.7,81.4*
C[C@@H]1CCCCO[C@@H](CN(C)Cc2ccc3c(c2)OCO3)[C@@H](C)CN([C@@H](C)CO)C(=O)c2cc(NC(=O)Nc3ccc(C(F)(F)F)cc3)ccc2O1,1.7,?,0.9,4.1,6.5,76.8*
Cc1cc(O)c(-c2cc(O)c(C)cc2O)cc1O,36.8*,-8.9,-2.9,69.7*,-32.0,?
CCc1nc2ccccc2c(C(=O)Oc2cccc3cccnc23)c1C,24.6,79.6*,·,·,·,·
CCCCn1c(Nc2ccccc2)nc2ccccc21,4.0,1.2,·,·,-4.8,-14.0
Cc1cccc(S(=O)(=O)N2CC[C@@H]3[C@H](CO)N(C)c4ccc(C#Cc5ccc(F)cc5)cc4[C@@H]32)c1,·,·,4.1,19.3,-15.4,91.0*
SMILES,FN deposition inh,HIV Env fusion,CFTR F508del cor,EWS-Fli inh,PGC1a acetyl inh,PAX8 inh HTS
c1ccc(CCn2nnc3ccccc32)cc1,-14.7,-19.0,1.1,-75.8,·,-126.9
CCc1nnc(NC(=O)CCS(=O)(=O)c2ccc(C)cc2)s1,-6.2,·,1.7,-36.3,1.7,64.2*
CO[C@@H]1CN(C)C(=O)c2ccc(NC(=O)c3ccccc3F)cc2OC[C@H](C)N(C(=O)c2ccccc2F)C[C@@H]1C,-1.7,·,1.8,2.1,2.2,·
C[C@H](CO)N1C[C@H](C)[C@@H](CN(C)C(=O)Nc2ccc(F)cc2)Oc2ccc(NC(=O)CCN3CCOCC3)cc2C1=O,-5.5,·,1.5,-1.8,0.9,-12.1
Cc1noc(C)c1S(=O)(=O)Nc1ccc2c(c1)CC(=O)N([C@H](C)CO)C[C@H](C)[C@H](CN(C)S(C)(=O)=O)O2,·,0.5[16.7 µM],-0.3,-0.8,2.2,-16.2
CCCCCCCCCn1c2c(c(=N)c3c1CCC3)CCCC2,·,·,·,·,32.9,·
COc1cccc(NC(=O)N[C@H]2C=C[C@@H](CC(=O)Nc3ccccc3)O[C@H]2CO)c1,-3.2,-10.6[16.7 µM],-1.4,-7.3,-3.1,-1.2
Cn1c(C(=O)NCCCN2CCN(c3ccccc3F)CC2)cc2c(=O)[nH]c3ccccc3c21,·,93.6*,·,·,8.3,·
O=c1[nH]c2cc([N+](=O)[O-])ccc2c2ccccc12,7.5,-15.6,0.7,-31.7,·,-4.0
O=C(CNC(=O)c1ccco1)N=Nc1c(O)n(CCc2ccccc2)c2ccccc12,-4.7,-434.0,0.2,56.1*,-6.2,25.6
C=CCn1c(Cc2ccc(OC)cc2)nnc1SCC(N)=O,1.6,-16.7,·,·,·,·
COC(=O)C1CCN(C(=O)c2ccc(Cl)c(S(=O)(=O)NCc3cccnc3)c2)CC1,0.0,-79.2,·,·,-10.0,·
C[C@@H]1CN([C@H](C)CO)C(=O)Cc2cc(NC(=O)Nc3ccc4c(c3)OCO4)ccc2O[C@@H]1CN(C)CC1CCCCC1,·,20.0[16.7 µM],0.6,1.8,-14.0,29.7
CCCCSc1nnc(CCCCCNC(=O)OC(C)(C)C)o1,-7.3,55.2*,·,·,-6.4,·
O=C(Nc1ccc(CN2CCOCC2)cc1)c1ccc(-c2cccc(Cl)c2)o1,-2.6,77.4*,·,·,1.2,·
CCC(=O)N[C@@H]1C=C[C@@H](CC(=O)NCC2CC2)O[C@H]1CO,-0.7,·,·,·,·,·
